ChEMBL document CHEMBL2163225, “Fluorescent Human EP3 Receptor Antagonists” (ACS Med Chem Lett, 2012)
The source made the active and inactive calls. The calls are words filed in the database; no cut-off is given here.

How the values were obtained:
[1] = target: T1, Prostaglandin E2 receptor EP3 subtype (Homo sapiens) (UniProt P43115); test: Binding affinity to EP3R in human platelet at 1 uM after 1 hr by fluorescence imaging
T1 sequence (whole entry): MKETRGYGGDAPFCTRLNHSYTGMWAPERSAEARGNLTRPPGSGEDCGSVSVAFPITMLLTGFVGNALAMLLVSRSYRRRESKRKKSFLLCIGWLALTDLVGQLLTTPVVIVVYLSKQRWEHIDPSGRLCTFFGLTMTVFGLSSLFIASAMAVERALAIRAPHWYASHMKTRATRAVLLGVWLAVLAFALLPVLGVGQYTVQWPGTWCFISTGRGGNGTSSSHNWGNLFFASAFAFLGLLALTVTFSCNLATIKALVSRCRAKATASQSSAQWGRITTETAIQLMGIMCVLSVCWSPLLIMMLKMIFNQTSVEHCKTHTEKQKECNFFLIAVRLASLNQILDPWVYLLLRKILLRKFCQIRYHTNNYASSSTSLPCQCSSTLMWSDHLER
How it was run: (§1)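 Fixed human platelets on flow-chamber slides incubated 1 h with 1 μM red fluorescent ligand. For displacement, 1 mM competitor was added. Read by fluorescence imaging.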

[2] = target: T1, Prostaglandin E2 receptor EP3 subtype (Homo sapiens); test: Induction of EP3R-mediated platelet activation in human platelet rich plasma at 5 uM after 10 mins by FACS analysis
[3] = target: Prostaglandin E2 receptor EP2 subtype (Homo sapiens, UniProt P43116); test: Displacement of [3H]PGE2 from human EP2R expressed in chem1 cells after 2hrs by beta counting; type: cell-based
How it was run: (§2)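 Radioligand competition binding with [3H]PGE2 on recombinant human EP1, EP2, EP3 or EP4 receptor membrane preparations (ChemiSCREEN). Ki reported ± SEM.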

[4] = target: T1, Prostaglandin E2 receptor EP3 subtype (Homo sapiens); test: Binding affinity to EP3R in human HT-29 cells cultured in absence of FBS at 300 nM after 1 hr by fluorescence microscopy in presence of 3-fold excess of (E)-3-(2-((E)-3-(4-(Benzyloxy)-3- methoxyphenyl)prop-1-enyl)phenyl)acrylic acid; type: cell-based
How it was run: (§3)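 HT-29 colon adenocarcinoma cells. EP3R expression induced by 72 h FBS withdrawal; FBS-cultured cells served as control. Ligand incubated 1 h, or 24 h for the longer time point. Blue-emitting ligands used at 3 μM with propidium iodide counterstain. Red ligand used at 300 nM with DAPI nuclear stain. For displacement, ligand was followed by 3-fold excess competitor (9 μM or 900 nM) for 1 h. Read by confocal microscopy.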

[5] = target: T1, Prostaglandin E2 receptor EP3 subtype (Homo sapiens); test: Binding affinity to EP3R in human brain globus pallidus at 1 uM after 1 hr by fluorescence imaging; type: tissue-based
How it was run: (§4)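 Human cerebral cortex and globus pallidus sections incubated 1 h with 1 μM red pyryllium ligand. For displacement, 100 μM competitor was added. Imaged by confocal fluorescence microscopy.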

[6] = target: T2, Prostaglandin E2 receptor EP1 subtype (Homo sapiens, UniProt P34995); test: Displacement of [3H]PGE2 from human EP1R expressed in chem1 cells after 2hrs by beta counting; type: cell-based; how it was run: as §2
T2 sequence (P34995 whole entry): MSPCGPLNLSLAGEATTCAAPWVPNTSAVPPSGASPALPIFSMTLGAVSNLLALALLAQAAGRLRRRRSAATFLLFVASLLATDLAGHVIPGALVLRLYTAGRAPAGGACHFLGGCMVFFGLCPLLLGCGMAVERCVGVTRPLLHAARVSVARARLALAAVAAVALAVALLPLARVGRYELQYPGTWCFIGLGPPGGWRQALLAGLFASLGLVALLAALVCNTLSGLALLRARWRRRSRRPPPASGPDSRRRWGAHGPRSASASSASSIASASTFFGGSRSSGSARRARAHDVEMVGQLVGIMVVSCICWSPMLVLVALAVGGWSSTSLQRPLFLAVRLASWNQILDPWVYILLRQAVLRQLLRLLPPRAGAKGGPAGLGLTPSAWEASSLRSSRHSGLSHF

[7] = target: T3, Prostaglandin E2 receptor EP3 subtype (Homo sapiens, UniProt P43115); test: Displacement of [3H]PGE2 from human EP3R expressed in chem1 cells after 2hrs by beta counting; type: cell-based; how it was run: as §2
T3 sequence (P43115 whole entry): T1 sequence (whole entry)

[8] = target: T1, Prostaglandin E2 receptor EP3 subtype (Homo sapiens); test: Binding affinity to EP3R in human HT-29 cells cultured in absence of FBS at 300 nM after 1 hr by fluorescence microscopy; type: cell-based; how it was run: as §3
[9] = target: T1, Prostaglandin E2 receptor EP3 subtype (Homo sapiens); test: Binding affinity to EP3R in human HT-29 cells cultured in absence of FBS at 300 nM after 24 hrs by fluorescence microscopy; type: cell-based; how it was run: as §3
[10] = target: Prostaglandin E2 receptor EP4 subtype (Homo sapiens, UniProt P35408); test: Displacement of [3H]PGE2 from human EP4R expressed in chem1 cells after 2hrs by beta counting; type: cell-based; how it was run: as §2
[11] = target: T1, Prostaglandin E2 receptor EP3 subtype (Homo sapiens); test: Induction of EP3R internalization in human HT-29 cells cultured in absence of FBS at 300 nM after 24 hrs by fluorescence microscopy; type: cell-based; how it was run: as §3
[12] = target: T4, Prostaglandin E2 receptor EP3 subtype (Mus musculus) (UniProt P30557); test: Binding affinity to EP3R in C57bl6 mouse cortical collecting tubuli epithelial cells at 1 uM after 1 hr by fluorescence imaging; type: cell-based; details: Epithelial cell
T4 sequence (whole entry): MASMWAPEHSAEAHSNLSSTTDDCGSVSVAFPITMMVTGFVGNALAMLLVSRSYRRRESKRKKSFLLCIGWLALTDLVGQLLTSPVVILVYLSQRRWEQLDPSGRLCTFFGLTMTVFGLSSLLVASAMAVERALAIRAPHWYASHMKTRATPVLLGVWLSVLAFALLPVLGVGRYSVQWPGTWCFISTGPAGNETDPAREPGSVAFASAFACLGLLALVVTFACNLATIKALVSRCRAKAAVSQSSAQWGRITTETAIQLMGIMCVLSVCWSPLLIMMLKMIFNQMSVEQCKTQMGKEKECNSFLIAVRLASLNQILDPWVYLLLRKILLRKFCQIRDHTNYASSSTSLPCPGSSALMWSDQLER
How it was run: (§5)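 Kidney tissue from C57Bl6 wild-type and EP3−/− mice incubated 1 h with 1 μM red pyryllium-labelled ligand. Imaged by confocal laser scanning fluorescence microscopy. Renal artery autofluorescence recorded separately.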

[13] = target: T1, Prostaglandin E2 receptor EP3 subtype (Homo sapiens); test: Binding affinity to EP3R in human brain globus pallidus at 1 uM after 1 hr by fluorescence imaging in presence of 100-fold excess of (E)-3-(2-((E)-3-(4-(Benzyloxy)-3- methoxyphenyl)prop-1-enyl)phenyl)acrylic acid; type: tissue-based; how it was run: as §4
[14] = target: T1, Prostaglandin E2 receptor EP3 subtype (Homo sapiens); test: Binding affinity to EP3R in human platelet at 1 uM after 1 hr by fluorescence imaging in presence of 1 mM (E)-3-(2-((E)-3-(4-(Benzyloxy)-3- methoxyphenyl)prop-1-enyl)phenyl)acrylic acid; how it was run: as §1
[15] = target: T4, Prostaglandin E2 receptor EP3 subtype (Mus musculus); test: Binding affinity to EP3R in C57bl6 mouse kidney arterial smooth muscle cells at 1 uM after 1 hr by fluorescence imaging; how it was run: as §5
[16] = target: T1, Prostaglandin E2 receptor EP3 subtype (Homo sapiens); test: Binding affinity to EP3R in human platelet rich plasma preincubated at 5 uM for 10 mins by FACS analysis
How it was run: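 Human platelet-rich plasma preincubated 10 min with 5 μM red fluorescent ligand. Analysed by flow cytometry (FACS) in the red channel against untreated PRP. Scatter cloud inspected as a check on platelet activation.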

[17] = target: T1, Prostaglandin E2 receptor EP3 subtype (Homo sapiens); test: Binding affinity to EP3R in human brain cerebral cortex at 1 uM after 1 hr by fluorescence imaging in presence of 100-fold excess of (E)-3-(2-((E)-3-(4-(Benzyloxy)-3- methoxyphenyl)prop-1-enyl)phenyl)acrylic acid; type: tissue-based; how it was run: as §4
[18] = Antiplatelet activity in human platelet rich plasma assessed as inhibition of PGE2/collagen-induced aggregation preincubated at 100 nM after 10 mins by light transmission aggregometry; type: functional
How it was run: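 Human platelet-rich plasma preincubated 10 min with ligand at 100 nM. Aggregation then triggered by collagen 0.25 μg/mL plus PGE2 1 μM. Read by light transmission aggregometry against unspiked PRP.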

[19] = tested on: Kidney; test: Drug uptake in EP3R-/- mouse kidney at 1 uM after 1 hr by fluorescence imaging; type: ADME, tissue-based; how it was run: as §5
[20] = target: T1, Prostaglandin E2 receptor EP3 subtype (Homo sapiens); test: Binding affinity to EP3R in human brain cerebral cortex at 1 uM after 1 hr by fluorescence imaging; type: tissue-based; how it was run: as §4
[21] = target: T1, Prostaglandin E2 receptor EP3 subtype (Homo sapiens); test: Binding affinity to EP3R in human HT-29 cells cultured in absence of FBS at 3 uM after 1 hr by fluorescence microscopy in presence of 3-fold excess of (E)-3-(2-((E)-3-(4-(Benzyloxy)-3- methoxyphenyl)prop-1-enyl)phenyl)acrylic acid; type: cell-based; how it was run: as §3
[22] = target: T1, Prostaglandin E2 receptor EP3 subtype (Homo sapiens); test: Binding affinity to EP3R in human HT-29 cytoplasm at 3 uM measured 72 hrs post FBS withdrawal by fluorescence microscopy; how it was run: as §3

Sequence of Prostaglandin E2 receptor EP4 subtype (P35408 whole entry): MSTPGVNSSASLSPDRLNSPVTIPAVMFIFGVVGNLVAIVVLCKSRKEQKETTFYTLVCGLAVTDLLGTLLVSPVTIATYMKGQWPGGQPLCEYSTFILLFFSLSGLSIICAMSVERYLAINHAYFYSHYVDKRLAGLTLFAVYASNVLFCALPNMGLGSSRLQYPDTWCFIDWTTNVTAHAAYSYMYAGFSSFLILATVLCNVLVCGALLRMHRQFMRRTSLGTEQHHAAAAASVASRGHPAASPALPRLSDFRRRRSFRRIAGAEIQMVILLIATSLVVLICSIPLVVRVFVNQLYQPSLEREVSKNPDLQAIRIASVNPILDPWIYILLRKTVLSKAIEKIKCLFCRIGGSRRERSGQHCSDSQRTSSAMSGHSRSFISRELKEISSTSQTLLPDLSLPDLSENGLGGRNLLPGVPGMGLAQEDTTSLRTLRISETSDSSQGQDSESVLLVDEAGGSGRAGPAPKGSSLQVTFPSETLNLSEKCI
Sequence of Prostaglandin E2 receptor EP2 subtype (P43116 whole entry): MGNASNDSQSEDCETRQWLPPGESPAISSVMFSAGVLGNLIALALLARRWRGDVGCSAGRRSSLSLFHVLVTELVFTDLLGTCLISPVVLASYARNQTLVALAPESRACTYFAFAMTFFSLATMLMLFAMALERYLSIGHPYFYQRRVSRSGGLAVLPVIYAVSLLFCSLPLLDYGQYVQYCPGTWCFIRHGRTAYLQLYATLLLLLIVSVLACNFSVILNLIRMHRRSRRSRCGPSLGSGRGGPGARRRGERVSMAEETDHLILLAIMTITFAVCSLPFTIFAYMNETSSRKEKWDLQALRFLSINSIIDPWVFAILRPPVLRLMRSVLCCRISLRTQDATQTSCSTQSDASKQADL

Row | Ki [3] [nM] | Ki [6] [nM] | Ki [7] [nM] | Ki [10] [nM] | Activity [22] [%] | Compound | inhibition at 0.1 µM [18] [%] | further results
1 | 2940 | 68600 | 135 | 902 | – | COc1cc(C/C=C/c2ccccc2/C=C/C(=O)O)ccc1OCC[n+]1c(C)cc(/C=C/C=C/c2ccc(N(C)C)cc2)cc1C.F[B-](F)(F)F | 40 | Activity [1]: Active; Activity [2]: inactive; Activity [4]: inactive; Activity [5]: Active; Activity [8]: Active; Activity [9]: Active; Activity [11]: inactive; Activity [12]: Active; Activity [13]: inactive; Activity [14]: inactive; Activity [15]: Active; Activity [16]: 50%; Activity [17]: inactive; Drug uptake [19]: Not Active; Activity [20]: Active
2 | 4260 | 16000 | 18 | 3180 | 58 | COc1cc(C/C=C/c2ccccc2/C=C/C(=O)O)ccc1OCCn1cc2ccccc2c1C#N | 40 | Activity [21]: inactive
3 | 2410 | 2440 | – | 4300 | – | COc1cc(C/C=C/c2ccccc2/C=C/C(=O)NS(=O)(=O)c2cccs2)ccc1OCc1ccccc1 | 40 | –
4 | – | – | 1500 | – | – | COc1cc(C/C=C/c2ccccc2/C=C/C(=O)O)ccc1OCCN | 40 | –
5 | 1730 | 151000 | – | 6310 | – | COc1cc(C/C=C/c2ccccc2/C=C/C(=O)O)ccc1OCc1ccccc1 | 40 | –
6 | – | – | 23.4 | – | 60 | COc1cc(C/C=C/c2ccccc2/C=C/C(=O)O)ccc1OCCNc1ccc([N+](=O)[O-])cc1[N+](=O)[O-] | 40 | –
7 | 10800 | 20300 | 26 | 9450 | 55 | COc1cc(C/C=C/c2ccccc2/C=C/C(=O)NS(=O)(=O)c2cccs2)ccc1OCCn1cc2ccccc2c1C#N | 40 | –
8 | – | – | 678 | – | – | COc1cc(C/C=C/c2ccccc2/C=C/C(=O)O)ccc1OCCNC(=S)Nc1ccc(-c2c3ccc(=O)cc-3oc3cc(O)ccc23)c(C(=O)O)c1 | 40 | –
9 | – | – | 218 | – | – | COc1cc(C/C=C/c2ccccc2/C=C/C(=O)O)ccc1OCC[n+]1c(C)cc(/C=C/c2ccc(N(C)C)cc2)cc1C | 40 | –
10 | – | – | 1260 | – | – | COc1cc(C/C=C/c2ccccc2/C=C/C(=O)O)ccc1OCCNC(=S)Nc1ccc(C(=O)O)c(-c2c3ccc(=O)cc-3oc3cc(O)ccc23)c1 | 40 | –
